In ChEMBL document CHEMBL3526011, “Metabolic activation of mefenamic acid leading to mefenamyl-S-acyl-glutathione adduct formation in vitro and in vivo in rat” (Drug Metab Dispos, 2012):
Blank lines part the entries; values can stand above or below the compound they belong to.

Legend:
[1] = Half life in rat hepatocytes; type: ADME, cell-based, Hepatocyte
Procedure, shortened: (§1)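 Authentic acyl-SG thioesters or acyl glucuronide (1 µM) incubated with rat hepatocytes (2 million cells/ml). Quenched at 0–30 min and analysed by LC-MS/MS for % remaining; average of two incubations per time point; half-life derived from the decline.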

Hepatocyte [2] = assay: Drug level in rat hepatocytes treated with 100 uM MFA by reverse phase LC-MS/MS analysis; type: ADME, cell-based
Procedure, shortened: (§2)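 Rat hepatocytes at 2 million viable cells/ml in William's E (pH 7.4) at 37°C under 95% O2/5% CO2, with 100 µM MFA for up to 60 min. Quench times 0–60 min; n=3 incubations per point across three separate studies. Acyl-SG and glucuronide quenched with acidic acetonitrile plus CBZ; acyl-CoA quenched with acetonitrile plus CBZ, then hexane extraction. Positive-ion LC-MS/MS MRM; quantified from analyte/CBZ standard curves.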

Hepatocyte [3] = assay: Drug level in human hepatocytes treated with 100 uM MFA by sensitive LC-MS/MS MRM analysis; type: ADME, cell-based
Procedure, shortened: (§3)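 Human hepatocytes, either cryopreserved 20-donor pooled or a single-donor suspension, thawed or warmed at 37°C, washed in William's E (pH 7.4, 4 mM L-glutamate). Cells at 2 million viable/ml, >95% trypan-blue viability. Incubated with 100 µM MFA at 37°C under 95% O2/5% CO2 with orbital shaking, n=3 per time point. Quench: acetonitrile/3% formic acid with CBZ internal standard; LC-MS/MS MRM.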

Hepatocyte [4] = assay: Drug level in rat hepatocytes treated with 100 uM MFA after 60 mins; type: ADME, cell-based; settings: 1 h; procedure, shortened: as §2
Hepatocyte [5] = assay: Drug level in cryopreserved human hepatocytes treated with 100 uM MFA at 10 mins incubation; type: ADME, cell-based; procedure, shortened: as §3
Hepatocyte [6] = assay: Drug level in rat hepatocytes treated with 500 uM MFA by LC-MS/MS analysis; type: ADME, cell-based
Procedure, shortened: (§4)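 Rat hepatocytes (2 million cells/ml, William's E pH 7.4, 37°C, 95% O2/5% CO2) incubated 10 min with MFA at 0.8–500 µM (11 levels). Quenched and processed for LC-MS/MS MRM of the acyl-SG, acyl glucuronide and acyl-CoA derivatives. Three separate experiments, n=3 incubations per concentration; mean ± S.D.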

Hepatocyte [7] = assay: Drug level in rat hepatocytes treated with at 100 uM MFA by LC-MS/MS analysis in presence of 1000 uM (-)-borneol (reference value: 334 +/- 76); type: ADME, cell-based
Procedure, shortened: (§5)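 Rat hepatocytes (2 million cells/ml, 0.5 ml) with 100 µM MFA for 10 min, with or without 1000 µM (−)-borneol (glucuronidation inhibitor; DMSO stock, 0.1% v/v final in controls) or 1000 µM lauric acid (acyl-CoA formation inhibitor; aqueous stock, pH 7). Triplicate incubations; LC-MS/MS MRM; results given as nM and as % of control, mean ± S.D.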

Hepatocyte [8] = assay: Drug level in rat hepatocytes treated with at 100 uM MFA by LC-MS/MS analysis in presence of 1000 uM Lauric acid (reference value: 334 +/- 76); type: ADME, cell-based; procedure, shortened: as §5
[9] = Drug level in phosphate buffer treated with 1 uM MFA SCoA at pH 7.4 at 37 degC in presence of GSH after 60 mins; type: physicochemical; settings: pH 7.4, 1 h
Procedure, shortened: (§6)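 Acyl-CoA or acyl glucuronide (1 µM) in 0.1 M potassium phosphate, pH 7.4, 37°C, with 10 mM GSH, n=3. Quenched at 0, 15, 30, 45 and 60 min with acetonitrile/3% formic acid containing 1 µM CBZ. The acyl-SG product was measured by LC-MS/MS; mean ± S.D.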

[10] = Drug level in phosphate buffer treated with 1 uM MFA-1-beta-O-G at pH 7.4 at 37 degC in presence of GSH after 60 mins; type: physicochemical; settings: pH 7.4, 1 h; procedure, shortened: as §6
[11] = Increase in drug level in phosphate buffer treated with 1 uM MFA-1-beta-O-G at pH 7.4 at 37 degC in presence of GSH/rat liver GST after 60 mins
Procedure, shortened: (§7)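 Acyl-CoA or acyl glucuronide (1 µM) with 10 mM GSH in 0.1 M potassium phosphate, pH 7.4, 37°C, additionally fortified with rat liver GST (3 units/ml). Up to 60 min; acyl-SG formation measured by LC-MS/MS and compared with incubations lacking GST.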

[12] = Increase in drug level in phosphate buffer treated with 1 uM MFA-SCoA at pH 7.4 at 37 degC in presence of GSH/rat liver GST after 60 mins; procedure, shortened: as §7
[13] = Drug level in Sprague-Dawley rat bile treated with 100 mg/kg, ip MFA after 6 hrs by LC-MS/MS analysis; type: ADME, organism-based; design: dose 100 mg/kg, route intraperitoneal; settings: in vivo
Procedure, shortened: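 Male Sprague-Dawley rats (300–330 g, n=3) with bile-duct cannulas, housed in metabolic cages; MFA 100 mg/kg i.p. in water, pH 7.0. Artificial bile-salt supplement infused via duodenal cannula at 1 ml/h. Bile collected over 6 h into phosphoric acid on wet ice, centrifuged, and the supernatant quantified by LC-MS/MS against a linear standard curve of analyte/CBZ peak-area ratios.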

Hepatocyte [14] = assay: Retention time in rat hepatocytes treated with 100 uM MFA by positive ion LC-MS/MS analysis; type: ADME, cell-based; procedure, shortened: as §2
Hepatocyte [15] = assay: Drug level in rat hepatocytes treated with 62.5 uM MFA by LC-MS/MS analysis; type: ADME, cell-based; procedure, shortened: as §4
[16] = Half life in rat hepatocytes at 1 uM; type: ADME, cell-based, Hepatocyte; procedure, shortened: as §1
Hepatocyte [17] = assay: Drug level in rat hepatocytes treated with at 100 uM MFA by LC-MS/MS analysis in presence of 1000 uM (-)-borneol (reference value: 619 +/-158); type: ADME, cell-based; procedure, shortened: as §5
Hepatocyte [18] = assay: Drug level in rat hepatocytes treated with at 100 uM MFA by LC-MS/MS analysis in presence of 1000 uM Lauric acid (reference value: 619 +/-158); type: ADME, cell-based; procedure, shortened: as §5
[19] = Half life in potassium phosphate buffer at 1 uM at pH 7.4 at 37 degC; type: physicochemical
Procedure, shortened: (§8)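 Acyl-CoA and acyl glucuronide (1 µM, separate incubations) in 0.1 M potassium phosphate, pH 7.4, 37°C, without GSH. Quenched at 0, 5, 8 and 15 h, n=3 per time point; % remaining determined by LC-MS/MS.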

Hepatocyte [20] = assay: Drug level in single-donor human hepatocytes in suspension treated with 100 uM MFA at 60 mins incubation; settings: 1 h
[21] = Drug level in phosphate buffer treated with 1 uM I-SCoA at pH 7.4 at 37 degC in presence of GSH after 60 mins; type: physicochemical; settings: pH 7.4, 1 h; procedure, shortened: as §6
GST = assay: (§9) Stability in rat liver GST assessed as degradation at 1 uM after 30 mins relative to control; type: ADME, tissue-based; settings: rat liver GST
Procedure, shortened: (§10)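 Acyl-SG thioesters (1 µM) in 0.1 M phosphate buffer, pH 7.4, 37°C (0.2 ml), with or without rat liver GST at 3 units/ml. Duplicates per time point, quenched at 0–60 min with acidic acetonitrile plus CBZ and analysed directly by LC-MS/MS. Degradation at 30 min expressed relative to the no-GST control.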

[22] = Drug metabolism in rat hepatocytes assessed as MFA-SCoA at 100 uM by reverse phase LC-MS/MS analysis; type: ADME, cell-based, Hepatocyte; procedure, shortened: as §2
[23] = Drug metabolism in human hepatocytes assessed as MFA-SCoA at 100 uM by reverse phase LC-MS/MS analysis; type: ADME, cell-based, Hepatocyte
Procedure, shortened: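 MFA 100 µM with human hepatocytes (2 million viable cells/ml, William's E pH 7.4, 37°C, 95% O2/5% CO2). For the acyl-CoA thioester, quench was acetonitrile without formic acid plus CBZ, followed by hexane extraction. The aqueous layer was analysed by positive-ion LC-MS/MS MRM (m/z 991→224 and 484).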

[24] = Drug metabolism in rat hepatocytes assessed as MFA-SG at 100 uM by sensitive LC-MS/MS MRM analysis; type: ADME, cell-based, Hepatocyte; procedure, shortened: as §2
[25] = Drug metabolism in human hepatocytes assessed as MFA-SG at 100 uM by sensitive LC-MS/MS MRM analysis; type: ADME, cell-based, Hepatocyte; procedure, shortened: as §3
[26] = Drug metabolism in rat hepatocytes assessed as MFA-1-beta-O-G at 100 uM by positive ion LC-MS/MS analysis; type: ADME, cell-based, Hepatocyte; procedure, shortened: as §2
[27] = Drug metabolism in rat hepatocytes assessed as acyl migration isomers at 100 uM by positive ion LC-MS/MS analysis; type: ADME, cell-based, Hepatocyte
[28] = Drug metabolism in rat hepatocytes assessed as MFA-SCoA by LC-MS/MS analysis; type: ADME, cell-based, Hepatocyte; procedure, shortened: as §4
[29] = Drug metabolism in rat hepatocytes assessed as I-SG thioester at 100 uM at 10 mins incubation by LC-MS/MS analysis; type: ADME, cell-based, Hepatocyte
Procedure, shortened: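 Rat hepatocytes (2 million cells/ml, William's E pH 7.4, 37°C, 95% O2/5% CO2) incubated with (R)-ibuprofen 100 µM for 10 min, n=3. Quenched with acetonitrile/3% formic acid containing CBZ. The acyl-SG thioester was quantified by LC-MS/MS against a linear acyl-SG/CBZ peak-area-ratio standard curve.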

Hepatocyte [30] = assay: Drug level in rat hepatocytes treated with 15.6 uM MFA by LC-MS/MS analysis; type: ADME, cell-based; procedure, shortened: as §4
Hepatocyte [31] = assay: Drug level in rat hepatocytes treated with at 100 uM MFA by LC-MS/MS analysis in presence of 1000 uM (-)-borneol (reference value: 9.1 +/- 4.5); type: ADME, cell-based; procedure, shortened: as §5
Hepatocyte [32] = assay: Drug level in rat hepatocytes treated with at 100 uM MFA by LC-MS/MS analysis in presence of 1000 uM Lauric acid (reference value: 9.1 +/- 4.5); type: ADME, cell-based; procedure, shortened: as §5
[33] = Stability in potassium phosphate buffer at 1 uM at pH 7.4 at 37 degC; type: physicochemical; settings: pH 7.4, 1 µM; procedure, shortened: as §8
[34] = as §9; type: ADME, tissue-based; settings: 0.5 h, 1 µM; procedure, shortened: as §10

SMILES: Cc1cc(CC(=O)SC[C@H](NC(=O)CC[C@H](N)C(=O)O)C(=O)NCC(=O)O)n(C)c1C(=O)c1ccc(Cl)cc1
- half-life [1]: 0.8 min

SMILES: Cc1cccc(Nc2ccccc2C(=O)O[C@@H]2O[C@H](C(=O)O)[C@@H](O)[C@H](O)[C@H]2O)c1C
- Retention_time (Hepatocyte [14]): 11 min
- Drug metabolism (Hepatocyte [4]): 1560 nM
- Drug metabolism (Hepatocyte [5]): 3500 nM
- Drug metabolism (Hepatocyte [6]): 460 nM
- Drug metabolism (Hepatocyte [15]): 700 nM
- half-life at 1 µM [16]: > 60 min
- Drug metabolism (Hepatocyte [17]): 55.1 nM
- Drug metabolism (Hepatocyte [18]): 198 nM
- half-life at 1 µM [19]: 990 min
- Drug uptake [13]: 2000 µg
- Drug metabolism (Hepatocyte [20]): 18.6 µM

SMILES: CC(C)Cc1ccc(C(C)C(=O)SC[C@H](NC(=O)CC[C@H](N)C(=O)O)C(=O)NCC(=O)O)cc1 (some centres undefined)
- half-life [1]: 4 min
- Drug metabolism [9]: 440 nM
- Drug metabolism [21]: 440 nM
- metabolised at 0.5 h, 1 µM (GST): 11%

SMILES: Cc1cccc(Nc2ccccc2C(=O)O)c1C [MEFENAMIC ACID]
- Drug metabolism [22]: metabolite_detected
- Drug metabolism [23]: metabolite_not_detected
- Drug metabolism [24]: metabolite_detected
- Drug metabolism [25]: metabolite_detected
- Drug metabolism [26]: metabolite_detected
- Drug metabolism [27]: metabolite_not_detected
- Drug metabolism [28]: Dose-dependent effect
- Drug metabolism [29]: 3 nM
- Drug uptake [13]: 4 µg

SMILES: Cc1cccc(Nc2ccccc2C(=O)SCCNC(=O)CCNC(=O)C(O)C(C)(C)COP(=O)(O)OP(=O)(O)OC[C@H]2O[C@@H](n3cnc4c(N)ncnc43)[C@H](O)[C@@H]2OP(=O)(O)O)c1C (some centres undefined)
- Drug metabolism (Hepatocyte [2]): metabolite_detected
- Drug metabolism (Hepatocyte [30]): 6 nM
- Drug metabolism (Hepatocyte [31]): 8.8 nM
- Drug metabolism (Hepatocyte [32]): 3.8 nM
- Stability [33]: Stable

Further lines, with some results ahead:

- Drug metabolism (Hepatocyte [2]): metabolite_detected
- Drug metabolism (Hepatocyte [3]): metabolite_detected
- Drug metabolism (Hepatocyte [4]): 50 nM
- Drug metabolism (Hepatocyte [5]): 1 nM
- Drug metabolism (Hepatocyte [6]): 230 nM
- Drug metabolism (Hepatocyte [7]): 387 nM
- Drug metabolism (Hepatocyte [8]): 113 nM
- Drug metabolism [9]: 208 nM
- Drug metabolism [10]: 2.7 nM
- Drug uptake [13]: 17.4 µg
SMILES: Cc1cccc(Nc2ccccc2C(=O)SC[C@H](NC(=O)CC[C@H](N)C(=O)O)C(=O)NCC(=O)O)c1C
- fold change (FC) [11]: 6
- fold change (FC) [12]: 1.3

- half-life [1]: 1 min
- Stability [34]: Unstable
SMILES: N[C@@H](CCC(=O)N[C@@H](CSC(=O)Cc1ccccc1Nc1c(Cl)cccc1Cl)C(=O)NCC(=O)O)C(=O)O
